Reference: ChEMBL document CHEMBL1165974, “Novel pyrazole derivatives: synthesis and evaluation of anti-angiogenic activity” (Bioorg Med Chem, 2010)
Calls of active or inactive are those of the source. The rule behind the calls is not given here.

How the values were obtained:
[1] = Antiangiogenic activity in MAEC assessed as inhibition of cell proliferation after 5 days by Coulter counting analysis; type: functional; conditions: Mus musculus, 120 h
How it was run: (§1)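 Cells seeded at 10,000 cells per cm2; after 16 h given fresh medium containing test compounds. Trypsinized on day 5 and counted by Coulter counter. […] Tumour lines kept in DMEM with 10 mM Hepes and 10% FBS.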

HeLa = assay: Cytostatic activity against human HeLa cells after 5 days by Coulter counting analysis; type: functional, cell-based; conditions: 120 h; how it was run: as §1
MCF7 = assay: Cytostatic activity against human MCF7 cells after 5 days by Coulter counting analysis; type: functional, cell-based; conditions: MCF7, 120 h; how it was run: as §1
[2] = Antiangiogenic activity in BAEC assessed as inhibition of cell proliferation after 5 days by Coulter counting analysis; type: functional, cell-based; conditions: Bos taurus, 120 h; how it was run: as §1
Gallus gallus [3] = species on record: Gallus gallus; assay: Antiangiogenic activity in chicken embryo chorioallantoic membrane model assessed as inhibition of VEGF-induced angiogenesis at 50 nmol after 2 days by photographic analysis
Gallus gallus [4] = species on record: Gallus gallus; assay: Antiangiogenic activity in chicken embryo chorioallantoic membrane model assessed as complete inhibition of VEGF-induced angiogenesis at 50 nmol after 2 days by photographic analysis
[5] = Antiangiogenic activity in MAEC assessed as inhibition of cell migration-associated wound closure at 50 uM after 8 hrs imaging analysis; type: functional; conditions: Mus musculus
How it was run: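 Confluent MAEC monolayers wounded with a 1.0-mm wide tip, then incubated in fresh medium with 10% FCS plus compound (10 and 50 μM). At 8 h, wounds photographed; cells invading the wound quantified by computerized analysis of digitized images. Results as mean ± SEM.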

Compound	IC50 [1]	IC50 (HeLa)	IC50 (MCF7)	IC50 [2]	inhibition (Gallus gallus [3])	inhibition (Gallus gallus [4])	inhibition at 50 µM [5]
O=C(O)/C=C/c1cn(-c2ccc(O)cc2)nc1-c1ccc(O)cc1	> 100 µM						
O=C(O)/C=C/c1cn(-c2ccc(O)cc2)nc1-c1cccc(O)c1	> 100 µM						
CCOC(=O)/C=C/c1cn(-c2ccc(O)cc2)nc1-c1cccc(O)c1	14 µM						
O=Cc1cn(-c2ccc(O)cc2)nc1-c1ccc(O)cc1	44 µM	37 µM	38 µM	32 µM	48%		
CCOC(=O)/C=C/c1cn(-c2ccc(O)cc2)nc1-c1cc(O)ccc1O	12 µM						
CCOC(=O)/C=C/c1cn(-c2ccc(O)cc2)nc1-c1ccc(O)cc1	25 µM						
O=C(O)/C=C/c1cn(-c2ccc(O)cc2)nc1-c1ccc(O)c(O)c1	> 100 µM						
O=Cc1cn(-c2ccc(O)cc2)nc1-c1cccc(O)c1	42 µM	37 µM	29 µM	29 µM	50%		
O=c1c2cn(-c3ccc(O)cc3)nc2c2cc(O)ccc2n1O	25 µM	37 µM	26 µM	38 µM	64%	Active	76%
O=C(O)/C=C/c1cn(-c2ccc(O)cc2)nc1-c1ccccc1	> 100 µM						
CCOC(=O)/C=C/c1cn(-c2ccc(O)cc2)nc1-c1ccc(O)c(O)c1	6.2 µM						
O=c1c2cn(-c3ccc(O)cc3)nc2c2ccc(O)cc2n1O	42 µM	38 µM	25 µM	52 µM	Active		
O=Cc1cn(-c2ccc(O)cc2)nc1-c1cc(O)ccc1O	43 µM	≥ 100 µM	≥ 100 µM	≥ 100 µM	Toxic		
O=c1c2cn(-c3ccc(O)cc3)nc2c2c(O)ccc(O)c2n1O					Active		
O=C(O)/C=C/c1cn(-c2ccc(O)cc2)nc1-c1cc(O)ccc1O	> 100 µM						
O=Cc1cn(-c2ccc(O)cc2)nc1-c1ccccc1	> 100 µM	79 µM	47 µM	64 µM	inactive		
O=c1c2cn(-c3ccc(O)cc3)nc2c2ccccc2n1O	7 µM	8.9 µM	5.8 µM	4.6 µM	Active		
O=c1c2cn(-c3ccc(O)cc3)nc2c2cc(O)c(O)cc2n1O					Active		
CCOC(=O)/C=C/c1cn(-c2ccc(O)cc2)nc1-c1ccccc1	29 µM						
O=Cc1cn(-c2ccc(O)cc2)nc1-c1ccc(O)c(O)c1	12 µM	39 µM	24 µM	17 µM	Toxic		
